Source: ChEMBL document CHEMBL1128434, “Gonadotropin-releasing hormone antagonists: novel members of the azaline B family” (1995)
Blank lines part the entries; values can stand above or below the compound they belong to.

Tests used:
Rattus norvegicus [1] = organism: Rattus norvegicus; test: Effect in the anti ovulatory assay (AOA) in rats expressed as no. of rats ovulating/No of rats treated at 0.5 mg; 6/7; type: functional
[2] = target: T1, Gonadotropin-releasing hormone receptor (Rattus norvegicus) (UniProt P30969); test: Duration of action measured using castrated male rat assay to inhibit luteinizing hormone release.; fully active at 72 hr; type: functional
T1 sequence (whole entry): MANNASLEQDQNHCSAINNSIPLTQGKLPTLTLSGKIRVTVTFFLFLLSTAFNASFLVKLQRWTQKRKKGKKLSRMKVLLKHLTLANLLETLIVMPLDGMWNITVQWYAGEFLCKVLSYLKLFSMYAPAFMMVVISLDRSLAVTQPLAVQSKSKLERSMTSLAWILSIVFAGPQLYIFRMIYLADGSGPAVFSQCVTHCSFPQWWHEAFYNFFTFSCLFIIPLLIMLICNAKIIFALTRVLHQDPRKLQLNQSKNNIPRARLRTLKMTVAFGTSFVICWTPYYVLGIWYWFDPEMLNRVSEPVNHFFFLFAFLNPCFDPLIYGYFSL

Rattus norvegicus [3] = organism: Rattus norvegicus; test: Effect in the anti ovulatory assay (AOA) in rats expressed as no. of rats ovulating/No of rats treated at 1.0 mg; 5/13; type: functional
Rattus norvegicus [4] = organism: Rattus norvegicus; test: Effect in the anti ovulatory assay (AOA) in rats expressed as no. of rats ovulating/No of rats treated at 2.5 mg; 0/7; type: functional
Rattus norvegicus [5] = organism: Rattus norvegicus; test: Effect in the anti ovulatory assay (AOA) in rats expressed as no. of rats ovulating/No of rats treated at 1.0 mg; 4/8; type: functional
Rattus norvegicus [6] = organism: Rattus norvegicus; test: Effect in the anti ovulatory assay (AOA) in rats expressed as no. of rats ovulating/No of rats treated at 0.5 mg; 8/8; type: functional
[7] = target: T1, Gonadotropin-releasing hormone receptor (Rattus norvegicus); test: In vitro potency to inhibit GnRH-mediated LH secretion by cultured pituitary cells relative to [Ac-delta-Pro1,DFpa2,DTrp36]GnRH.; type: functional, cell-based; conditions: Pituitary gland cell
Summary of the method: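 Dispersed rat pituitary cells in culture; antagonist inhibition of GnRH-stimulated LH secretion. Potency expressed relative to standard antagonist [Ac-Δ3Pro1,D4FPhe2,DTrp3,6]GnRH taken as 1.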

Rattus norvegicus [8] = organism: Rattus norvegicus; test: Effect in the anti ovulatory assay (AOA) in rats expressed as no. of rats ovulating/No of rats treated at 0.5 mg; 10/14; type: functional
Rattus norvegicus [9] = organism: Rattus norvegicus; test: Effect in the anti ovulatory assay (AOA) in rats expressed as no. of rats ovulating/No of rats treated at 1.0 mg; 1/8; type: functional
Rattus norvegicus [10] = organism: Rattus norvegicus; test: Effect in the anti ovulatory assay (AOA) in rats expressed as no. of rats ovulating/No of rats treated at 100 mg; 0/4; type: functional
Rattus norvegicus [11] = organism: Rattus norvegicus; test: Effect in the anti ovulatory assay (AOA) in rats expressed as no. of rats ovulating/No of rats treated at 25 mg; 2/8; type: functional
[12] = target: T1, Gonadotropin-releasing hormone receptor (Rattus norvegicus); test: Effect in the anti ovulatory assay (AOA) in rats expressed as no. of rats ovulating/No of rats treated at 2.5 mg; 0/8; type: functional
Rattus norvegicus [13] = organism: Rattus norvegicus; test: Effect in the anti ovulatory assay (AOA) in rats expressed as no. of rats ovulating/No of rats treated at 1.0 mg; 3/9; type: functional
Rattus norvegicus [14] = organism: Rattus norvegicus; test: Effect in the anti ovulatory assay (AOA) in rats expressed as no. of rats ovulating/No of rats treated at 5.0 mg; 0/6; type: functional
Rattus norvegicus [15] = organism: Rattus norvegicus; test: Effect in the anti ovulatory assay (AOA) in rats expressed as no. of rats ovulating/No of rats treated at 2.5 mg; 4/4; type: functional
Rattus norvegicus [16] = organism: Rattus norvegicus; test: Effect in the anti ovulatory assay (AOA) in rats expressed as no. of rats ovulating/No of rats treated at 1.0 mg; 7/8; type: functional
Rattus norvegicus [17] = organism: Rattus norvegicus; test: Effect in the anti ovulatory assay (AOA) in rats expressed as no. of rats ovulating/No of rats treated at 2.5 mg; 0/6
Rattus norvegicus [18] = organism: Rattus norvegicus; test: Effect in the anti ovulatory assay (AOA) in rats expressed as no. of rats ovulating/No of rats treated at 2.5 mg; 0/6; type: functional
Rattus norvegicus [19] = organism: Rattus norvegicus; test: Effect in the anti ovulatory assay (AOA) in rats expressed as no. of rats ovulating/No of rats treated at 0.5 mg; 6/6; type: functional
Rattus norvegicus [20] = organism: Rattus norvegicus; test: Effect in the anti ovulatory assay (AOA) in rats expressed as no. of rats ovulating/No of rats treated at 1.0 mg; 2/10; type: functional
Rattus norvegicus [21] = organism: Rattus norvegicus; test: Duration of action measured using castrated male rat assay to inhibit luteinizing hormone release.; fully active at 48 hr but not at 72 hr; type: functional

SMILES: CC(=O)N[C@H](Cc1ccc2ccccc2c1)C(=O)N[C@H](Cc1ccc(Cl)cc1)C(=O)N[C@H](Cc1cccnc1)C(=O)N[C@@H](CO)C(=O)N[C@@H](Cc1ccc(NC(=O)c2cnccn2)cc1)C(=O)N[C@H](Cc1ccc(NC(=O)c2cnccn2)cc1)C(=O)N[C@@H](CC(C)C)C(=O)N[C@@H](CCCCNC(C)C)C(=O)N1CCC[C@H]1C(=O)N[C@H](C)N
No. of rats ovulated (Rattus norvegicus [5]): 4 | No. of rats ovulated (Rattus norvegicus [6]): 8

SMILES: CC[C@H](C)[C@H](NC(=O)[C@H](CC(C)C)NC(=O)[C@@H](Cc1ccc(Nc2n[nH]c(N)n2)cc1)NC(=O)[C@H](Cc1ccc(Nc2n[nH]c(N)n2)cc1)N(C)C(=O)[C@H](CO)NC(=O)[C@@H](Cc1cccnc1)NC(=O)[C@@H](Cc1ccc(Cl)cc1)NC(=O)[C@@H](Cc1ccc2ccccc2c1)NC(C)=O)C(=O)N1CCC[C@H]1C(=O)N[C@H](C)N
No. of rats ovulated (Rattus norvegicus [10]): 0 | No. of rats ovulated (Rattus norvegicus [11]): 2

SMILES: CC(=O)N[C@H](Cc1ccc2ccccc2c1)C(=O)N[C@H](Cc1ccc(Cl)cc1)C(=O)N[C@H](Cc1cccnc1)C(=O)N[C@@H](CO)C(=O)N(C)[C@@H](Cc1ccc(Nc2n[nH]c(N)n2)cc1)C(=O)N[C@H](Cc1ccc(Nc2n[nH]c(N)n2)cc1)C(=O)N[C@@H](CC(C)C)C(=O)N[C@@H](Cc1ccc(CNC(C)C)cc1)C(=O)N1CCC[C@H]1C(=O)N[C@H](C)N
No. of rats ovulated (Rattus norvegicus [14]): 0 | No. of rats ovulated (Rattus norvegicus [15]): 4

SMILES: CC(=O)N[C@H](Cc1ccc2ccccc2c1)C(=O)N[C@H](Cc1ccc(Cl)cc1)C(=O)N[C@H](Cc1cccnc1)C(=O)N[C@@H](CO)C(=O)N[C@@H](Cc1ccc(NC(=O)CCCCCNc2n[nH]c(N)n2)cc1)C(=O)N[C@H](Cc1ccc(NC(=O)CCCCCNc2n[nH]c(N)n2)cc1)C(=O)N[C@@H](CC(C)C)C(=O)N[C@@H](CCCCNC(C)C)C(=O)N1CCC[C@H]1C(=O)N[C@H](C)N
No. of rats ovulated (Rattus norvegicus [19]): 6 | Relative potency [7]: 0.48 | No. of rats ovulated (Rattus norvegicus [20]): 2 | Duration of action (Rattus norvegicus [21]): 48 h

Further lines, with some results ahead:

Duration of action [2]: 72 h
SMILES: CC(=O)Nc1ccc(C[C@H](NC(=O)[C@H](CO)NC(=O)[C@@H](Cc2cccnc2)NC(=O)[C@@H](Cc2ccc(Cl)cc2)NC(=O)[C@@H](Cc2ccc3ccccc3c2)NC(C)=O)C(=O)N[C@H](Cc2ccc(NC(C)=O)cc2)C(=O)N[C@@H](CC(C)C)C(=O)N[C@@H](CCCCNC(C)C)C(=O)N2CCC[C@H]2C(=O)N[C@H](C)N)cc1
No. of rats ovulated (Rattus norvegicus [1]): 6 | No. of rats ovulated (Rattus norvegicus [3]): 5 | No. of rats ovulated (Rattus norvegicus [4]): 0

Duration of action [2]: 72 h | Relative potency [7]: 0.21
SMILES: CC(=O)N[C@H](Cc1ccc2ccccc2c1)C(=O)N[C@H](Cc1ccc(Cl)cc1)C(=O)N[C@H](Cc1cccnc1)C(=O)N[C@@H](CO)C(=O)N[C@@H](Cc1ccc(NC(=O)CCCNc2n[nH]c(N)n2)cc1)C(=O)N[C@H](Cc1ccc(NC(=O)CCCNc2n[nH]c(N)n2)cc1)C(=O)N[C@@H](CC(C)C)C(=O)N[C@@H](CCCCNC(C)C)C(=O)N1CCC[C@H]1C(=O)N[C@H](C)N
No. of rats ovulated (Rattus norvegicus [8]): 10 | No. of rats ovulated (Rattus norvegicus [9]): 1

Duration of action [2]: 72 h | No. of rats ovulated [12]: 0
SMILES: CC(=O)N[C@H](Cc1ccc2ccccc2c1)C(=O)N[C@H](Cc1ccc(Cl)cc1)C(=O)N[C@H](Cc1cccnc1)C(=O)N[C@@H](CO)C(=O)N[C@@H](Cc1ccc(NC=O)cc1)C(=O)N[C@H](Cc1ccc(NC=O)cc1)C(=O)N[C@@H](CC(C)C)C(=O)N[C@@H](CCCCNC(C)C)C(=O)N1CCC[C@H]1C(=O)N[C@H](C)N
No. of rats ovulated (Rattus norvegicus [13]): 3

Duration of action [2]: 72 h | Relative potency [7]: 0.74
SMILES: CC(=O)N[C@H](Cc1ccc2ccccc2c1)C(=O)N[C@H](Cc1ccc(Cl)cc1)C(=O)N[C@H](Cc1cccnc1)C(=O)N[C@@H](CO)C(=O)N[C@@H](Cc1ccc(N)cc1)C(=O)N[C@H](Cc1ccc(N)cc1)C(=O)N[C@@H](CC(C)C)C(=O)N[C@@H](CCCCNC(C)C)C(=O)N1CCC[C@H]1C(=O)N[C@H](C)N
No. of rats ovulated (Rattus norvegicus [16]): 7 | No. of rats ovulated (Rattus norvegicus [17]): 0 | No. of rats ovulated (Rattus norvegicus [18]): 0
